# Source: ChEMBL document CHEMBL1126740, “(S)- and (R)-8-(di-n-propylamino)-6,7,8,9-tetrahydro-3H-benz[e]indole-1-carbaldehyde: a new class of orally active 5-HT1A-receptor agonists” (J Med Chem, 1993)
# Activity calls are given as the source filed them. The calls are words filed in the database; no cut-off is given here.
# What was measured:
# D(2) dopamine receptor [1] = target: T1, D(2) dopamine receptor (Rattus norvegicus, UniProt P61169); experiment: Displacement of [3H]spiperone from dopamine receptor D2
# How it was run: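 Rat striatal membranes in 50 mM potassium phosphate buffer (3 mg original tissue) incubated with 0.5 nM [3H]spiperone for 10 min at 37 °C. Nonspecific binding was defined with 10 μM 6,7-ADTN. Ki was calculated by Cheng–Prusoff; triplicates, 3–7 experiments.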
# Rattus norvegicus [2] = experiment: In vivo evaluation for 5-HTP accumulation in the limbic system in male rats (sc); type: functional
# How it was run: (§1)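 Male Sprague-Dawley rats were pretreated with reserpine 5 mg/kg sc 18 h before dosing. DOPA and 5-HTP in limbic system, striatum and hemispheres were measured by HPLC with electrochemical detection. Dose-response curves used 4–6 dose levels (n = 4) for each region; ED50 was estimated graphically. Partial responses are given as the maximal % reduction at the highest dose tested.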
# Rattus norvegicus [3] = experiment: In vivo evaluation for 5-HTP accumulation in the hemispheres in male rats (sc); type: functional; how it was run: as §1
# D(2) dopamine receptor [4] = target: T1, D(2) dopamine receptor; experiment: In vitro binding affinity against dopamine receptor D2 using [3H]-Raclopride as radioligand in CHO cells (sc); type: cell-based
# Rattus norvegicus [5] = experiment: In vivo evaluation for 5-HTP accumulation in the corpus striatum in male rats (sc); type: functional; how it was run: as §1
# Rattus norvegicus [6] = experiment: In vivo evaluation for DOPA accumulation in the limbic system in male rats (sc); type: functional; how it was run: as §1
# Rattus norvegicus [7] = experiment: In vivo evaluation for DOPA accumulation in the hemispheres in male rats at highest test dose of 12.5 uM/Kg (sc); inactive; type: functional, organism-based; how it was run: as §1
# Rattus norvegicus [8] = experiment: In vivo evaluation for DOPA accumulation in the corpus striatum in male rats (sc); type: functional; how it was run: as §1
# Rattus norvegicus [9] = organism: Rattus norvegicus; experiment: Compound was tested for 5-HT behavioral response in reserpine pretreated rats; +5HT syndrome; type: functional, organism-based
# How it was run: (§2)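 Male Sprague-Dawley rats (200–300 g) were given reserpine 5 mg/kg sc 18 h before testing, then the test drug sc in the neck (n = 4). Motor activity was recorded by photocells for 30 min, with gross behaviour observed throughout. 5-HT syndrome: flat body posture, extended limbs, reciprocal forepaw treading. DA response: locomotion and stereotypies.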
# Rattus norvegicus [10] = experiment: Maximal reduction in percent (Partial response) of 5-HTP accumulation rat hemispheres at highest test dose of 50 uM/Kg (sc); type: functional; how it was run: as §1
# Rattus norvegicus [11] = experiment: Maximal reduction in percent (Partial response) of DOPA accumulation rat corpus striatum at highest test dose of 50 uM/Kg (sc); type: functional; how it was run: as §1
# [12] = target: T2, 5-hydroxytryptamine receptor 1A (Rattus norvegicus, UniProt P19327); experiment: In vitro binding affinity against 5-hydroxytryptamine 1A receptor using [3H]8-OH-DPAT
# T2 sequence (P19327 whole entry): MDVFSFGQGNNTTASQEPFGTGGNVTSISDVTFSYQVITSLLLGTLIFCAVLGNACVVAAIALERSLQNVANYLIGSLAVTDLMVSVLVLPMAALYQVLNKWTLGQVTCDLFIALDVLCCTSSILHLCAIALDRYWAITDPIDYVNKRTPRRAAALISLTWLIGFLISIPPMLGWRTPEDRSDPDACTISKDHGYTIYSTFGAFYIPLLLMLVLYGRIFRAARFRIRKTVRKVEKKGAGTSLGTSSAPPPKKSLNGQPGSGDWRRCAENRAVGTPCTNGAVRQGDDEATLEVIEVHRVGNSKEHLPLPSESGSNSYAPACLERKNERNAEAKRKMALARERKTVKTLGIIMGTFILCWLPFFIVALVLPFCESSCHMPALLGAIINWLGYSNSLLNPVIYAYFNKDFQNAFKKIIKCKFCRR
# How it was run: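 Rat whole-brain membranes (brainstem and cerebellum removed) in 50 mM Tris pH 8.0 containing NaCl, CaCl2, MgCl2 and 10 μM pargyline, 10 mg tissue per tube. Nonspecific binding was defined with 10 μM 5-HT. IC50 was taken by semi-log linear regression and Ki by Cheng–Prusoff; triplicates.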
# Rattus norvegicus [13] = organism: Rattus norvegicus; experiment: Compound was tested for 5HT, Dopamine agonist mediated response in reserpine pretreated rats; mix DA, 5-HT syndrome; type: functional, organism-based; how it was run: as §2
# Rattus norvegicus [14] = experiment: Maximal reduction in percent (Partial response) of DOPA accumulation rat limbic system at highest test dose of 50 uM/Kg (sc); type: functional
# Rattus norvegicus [15] = experiment: In vivo evaluation for DOPA accumulation in the hemispheres in male rats at highest dose tested at 50 uM/Kg; inactive; type: functional, organism-based; how it was run: as §1
# Rattus norvegicus [16] = experiment: Maximal reduction in percent (Partial response) of DOPA accumulation rat lhemispheres at highest test dose of 2.0 uM/Kg (sc); type: functional; how it was run: as §1
# Rattus norvegicus [17] = experiment: In vivo evaluation for DOPA accumulation in the hemispheres in male rats at highest test dose of 50 uM/Kg (sc); inactive; type: functional, organism-based; how it was run: as §1
# Rattus norvegicus [18] = experiment: In vivo evaluation for DOPA accumulation in the limbic system in male rats at highest test dose of 50 uM/Kg (sc); inactive; type: functional, organism-based; how it was run: as §1
# Rattus norvegicus [19] = experiment: In vivo evaluation for DOPA accumulation in the corpus striatum in male rats at highest test dose of 50 uM/Kg (sc); inactive; type: functional, organism-based; how it was run: as §1
# Rattus norvegicus [20] = experiment: Maximal reduction in percent (Partial response) of DOPA accumulation rat lhemispheres at highest test dose of 12.5 umol/kg (sc); type: functional; how it was run: as §1
# T1 sequence (P61169 whole entry): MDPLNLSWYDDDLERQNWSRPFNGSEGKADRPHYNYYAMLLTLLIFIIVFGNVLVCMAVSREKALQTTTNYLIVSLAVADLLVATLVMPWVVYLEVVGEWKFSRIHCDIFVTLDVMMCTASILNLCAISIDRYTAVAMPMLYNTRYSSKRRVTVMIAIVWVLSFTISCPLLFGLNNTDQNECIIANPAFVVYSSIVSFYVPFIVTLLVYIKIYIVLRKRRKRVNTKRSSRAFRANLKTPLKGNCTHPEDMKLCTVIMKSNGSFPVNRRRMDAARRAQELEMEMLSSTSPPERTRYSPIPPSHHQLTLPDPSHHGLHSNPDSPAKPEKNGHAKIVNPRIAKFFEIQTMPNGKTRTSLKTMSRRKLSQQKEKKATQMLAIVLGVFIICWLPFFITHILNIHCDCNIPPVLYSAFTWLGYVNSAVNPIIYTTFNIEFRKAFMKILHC
smiles,measurement,setting,value
CCCN(CCC)C1CCc2ccc3[nH]cc(C=O)c3c2C1 (racemic),Ki,D(2) dopamine receptor [1],120 nM
same,ED50,Rattus norvegicus [2],0.06 µmol/kg
same,ED50,Rattus norvegicus [3],0.067 µmol/kg
same,Ki,D(2) dopamine receptor [4],40 nM
same,ED50,Rattus norvegicus [5],0.054 µmol/kg
same,ED50,Rattus norvegicus [6],0.47 µmol/kg
same,ED50,Rattus norvegicus [7],inactive
same,ED50,Rattus norvegicus [8],1.8 µmol/kg
same,Behavioral response,Rattus norvegicus [9],Active
CCCN(CCC)C1CCc2cc3cc[nH]c3cc2C1 (centres undefined),Reduction,Rattus norvegicus [10],35%
same,Ki,D(2) dopamine receptor [1],350 nM
same,Reduction,Rattus norvegicus [11],51%
same,Ki,[12],570 nM
same,Behavioral response,Rattus norvegicus [13],Active
same,Reduction,Rattus norvegicus [14],30%
same,ED50,Rattus norvegicus [15],inactive
CN(C)[C@@H]1CCc2ccc3[nH]ccc3c2C1,Reduction,Rattus norvegicus [16],30%
same,ED50,Rattus norvegicus [2],0.4 µmol/kg
same,ED50,Rattus norvegicus [3],0.4 µmol/kg
same,ED50,Rattus norvegicus [5],0.1 µmol/kg
same,Behavioral response,Rattus norvegicus [13],Active
same,ED50,Rattus norvegicus [6],0.3 µmol/kg
same,ED50,Rattus norvegicus [8],0.4 µmol/kg
CCCN(CCC)[C@H]1CCc2cccc(O)c2C1,Ki,D(2) dopamine receptor [1],5070 nM
same,ED50,Rattus norvegicus [2],0.061 µmol/kg
same,ED50,Rattus norvegicus [17],inactive
same,ED50,Rattus norvegicus [3],0.077 µmol/kg
same,ED50,Rattus norvegicus [5],0.065 µmol/kg
same,Behavioral response,Rattus norvegicus [9],Active
same,ED50,Rattus norvegicus [18],inactive
same,ED50,Rattus norvegicus [19],inactive
CCCN(CCC)C1CCc2ccc3[nH]ccc3c2C1 (racemic),Ki,D(2) dopamine receptor [1],156 nM
same,ED50,Rattus norvegicus [2],0.1 µmol/kg
same,ED50,Rattus norvegicus [3],0.11 µmol/kg
same,ED50,Rattus norvegicus [5],0.08 µmol/kg
same,Behavioral response,Rattus norvegicus [13],Active
same,ED50,Rattus norvegicus [6],0.18 µmol/kg
same,ED50,Rattus norvegicus [8],0.28 µmol/kg
same,Reduction,Rattus norvegicus [20],22%
